# According to ChEMBL document CHEMBL1134366, “Enantiospecific synthesis and pharmacological evaluation of a series of super-potent, conformationally restricted 5-HT(2A/2C) receptor agonists” (J Med Chem, 2001):
# Experiments:
# [1] = biological target: T1, 5-hydroxytryptamine receptor 2A (Rattus norvegicus, UniProt P14842); assay: Binding affinity at cloned rat 5-hydroxytryptamine 2A receptor using [3H]DOB as radioligand
# How it was run: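 Competition binding using harvested, frozen NIH-3T3 cells stably expressing rat 5-HT2A, serum-starved 5 h before harvest. Incubated 60 min at 25 °C, then rapid filtration onto GF/B filters pre-soaked in 0.3% polyethylenimine, and scintillation counting. Nonspecific binding defined with 10 µM cinanserin in the saturation assays.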
# [2] = biological target: T1, 5-hydroxytryptamine receptor 2A; assay: Ability to stimulate phosphoinositide hydrolysis in NIH3T3 cells expressing the 5-hydroxytryptamine 2A receptor; format: cell-based
# [3] = biological target: 5-hydroxytryptamine receptor 2A (Rattus norvegicus) (UniProt P14842); assay: Percent maximal 5-HT stimulation at cloned rat 5-hydroxytryptamine 2A receptor (phosphoinositide hydrolysis study) at a conc of 100 uM
# Chain of 5-hydroxytryptamine receptor 2A (Rattus norvegicus) (P14842 whole entry): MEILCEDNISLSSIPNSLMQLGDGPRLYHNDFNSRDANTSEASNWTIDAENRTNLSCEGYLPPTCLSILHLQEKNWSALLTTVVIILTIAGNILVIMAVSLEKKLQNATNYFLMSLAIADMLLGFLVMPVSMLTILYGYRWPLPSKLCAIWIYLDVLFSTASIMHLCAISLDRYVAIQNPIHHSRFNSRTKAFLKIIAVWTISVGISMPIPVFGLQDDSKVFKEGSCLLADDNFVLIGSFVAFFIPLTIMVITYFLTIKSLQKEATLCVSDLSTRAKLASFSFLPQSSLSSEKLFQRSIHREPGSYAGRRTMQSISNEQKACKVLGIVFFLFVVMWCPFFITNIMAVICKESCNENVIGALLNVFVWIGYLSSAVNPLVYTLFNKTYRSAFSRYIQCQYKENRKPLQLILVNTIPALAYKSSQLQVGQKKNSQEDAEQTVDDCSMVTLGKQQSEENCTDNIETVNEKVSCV
# [4] = biological target: T2, 5-hydroxytryptamine receptor 2C (Rattus norvegicus, UniProt P08909); assay: Binding affinity at cloned rat 5-hydroxytryptamine 2C receptor using [3H]DOI as radioligand
# T2 sequence (P08909 whole entry): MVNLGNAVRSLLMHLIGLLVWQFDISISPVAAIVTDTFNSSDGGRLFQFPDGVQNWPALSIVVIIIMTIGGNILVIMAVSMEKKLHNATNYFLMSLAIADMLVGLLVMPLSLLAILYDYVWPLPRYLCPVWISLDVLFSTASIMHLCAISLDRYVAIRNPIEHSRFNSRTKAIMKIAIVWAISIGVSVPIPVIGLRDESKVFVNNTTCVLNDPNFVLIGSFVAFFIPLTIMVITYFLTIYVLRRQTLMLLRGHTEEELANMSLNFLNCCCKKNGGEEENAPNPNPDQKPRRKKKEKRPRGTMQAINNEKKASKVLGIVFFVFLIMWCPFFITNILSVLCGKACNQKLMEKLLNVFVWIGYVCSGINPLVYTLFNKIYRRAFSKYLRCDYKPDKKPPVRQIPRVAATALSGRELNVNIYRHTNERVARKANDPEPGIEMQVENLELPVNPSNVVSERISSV
# How it was run: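 Competition binding using harvested, frozen NIH-3T3 cells stably expressing rat 5-HT2C. Buffer 50 mM Tris, 0.5 mM EDTA, 10 mM MgCl2, pH 7.4. Incubated 60 min at 25 °C, then rapid filtration onto polyethylenimine-treated GF/B filters and scintillation counting. Nonspecific binding defined with 10 µM mianserin in the saturation assays.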
# T1 sequence (P14842 whole entry): as the sequence (P14842 whole entry) above
SMILES,Ki [1] [nM],EC50 [2] [nM],Max stimulation [3] [%],Ki [4] [nM]
COc1ccc(OC)c(C[C@@H](C)N)c1,2340,> 10000,16,520
COc1cc(CC(C)N)c(OC)cc1Br (configuration not stated),–,–,79,–
C[C@H](N)Cc1c2c(c(C(F)(F)F)c3c1OCC3)OCC2,2,30,60,1.6
C[C@H](N)Cc1c2ccoc2c(Br)c2ccoc12,0.68,19,79,0.25
C[C@@H](N)Cc1c2ccoc2cc2ccoc12,1.5,590,76,0.79
C[C@H](N)Cc1c2c(c(Br)c3c1OCC3)OCC2,2.6,35,76,1.1
C[C@@H](N)Cc1c2c(c(C(F)(F)F)c3c1OCC3)OCC2,0.7,28,69,1.9
C[C@H](N)Cc1c2ccoc2c(C(F)(F)F)c2ccoc12,0.32,12,52,0.69
C[C@H](N)Cc1c2ccoc2cc2ccoc12,37.9,650,68,6
COc1cc(C(F)(F)F)c(OC)cc1CC(C)N (configuration not stated),2.2,68.4,86,3.78
C[C@@H](N)Cc1c2ccoc2c(C(F)(F)F)c2ccoc12,0.29,3.8,60,0.4
C[C@@H](N)Cc1c2c(c(Br)c3c1OCC3)OCC2,1.2,8.38,80,0.26
C[C@@H](N)Cc1c2c(cc3c1OCC3)OCC2,54.4,5650,99,8.2
C[C@@H](N)Cc1c2ccoc2c(Br)c2ccoc12,0.31,2.7,93,0.11
C[C@H](N)Cc1c2c(cc3c1OCC3)OCC2,227,2360,62,119
